Measured values from different studies.
Protocols differ between the studies behind these lines. pEC50, pKi: −log10 of the molar value.
Target: 5-hydroxytryptamine receptor 2C (HTR2C, Homo sapiens, UniProt P28335)
One construct used (P28335 33-458): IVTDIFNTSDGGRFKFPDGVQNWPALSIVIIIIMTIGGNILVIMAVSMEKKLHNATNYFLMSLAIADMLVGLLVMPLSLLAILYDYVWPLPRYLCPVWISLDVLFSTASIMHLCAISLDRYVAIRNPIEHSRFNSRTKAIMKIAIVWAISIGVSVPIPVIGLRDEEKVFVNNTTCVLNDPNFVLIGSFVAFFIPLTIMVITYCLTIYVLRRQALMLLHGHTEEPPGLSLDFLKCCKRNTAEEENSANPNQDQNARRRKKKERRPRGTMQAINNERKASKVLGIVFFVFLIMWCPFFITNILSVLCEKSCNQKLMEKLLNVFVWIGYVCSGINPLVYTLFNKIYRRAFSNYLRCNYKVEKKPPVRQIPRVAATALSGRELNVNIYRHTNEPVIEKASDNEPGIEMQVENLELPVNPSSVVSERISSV

SMILES | assay | measurement | value
Fc1ccc(CCCCN2CCN(c3ccccn3)CC2)cc1 | ligand displacement, radioligand | pKi | < 5.00
Cc1nc2cc(OCCCCN3CCN(c4cccc(Cl)c4Cl)CC3)ccc2s1 | cell-free assay, radioligand | pKi | 6.80
CC1Cc2ccccc2N1C(=O)NCCCCN(C)[C@@H]1Cc2cccc3[nH]c(=O)n(c23)C1 (mixture of isomers) | ligand displacement, radioligand | pKi | < 5.00
CC(C)(C)c1cc(C(C)(C)CO)c(O)cc1NC(=O)c1c[nH]c2ccccc2c1=O | ligand displacement, radioligand | pKi | 5.81
CCCCN1CCC(COC(=O)c2ccc(N)c(OCF)c2)CC1 | cell-free assay, radioligand | pKi | < 5.00
CN(CCCCNC(=O)c1cc2ccccc2[nH]1)[C@@H]1Cc2cccc3[nH]c(=O)n(c23)C1 | ligand displacement, radioligand | pKi | 5.61
O=C1c2ccccc2CCN1CCCCN1CCN(c2cccc(Cl)c2Cl)CC1 | ligand displacement, radioligand | pKi | 6.45
CN(Cc1ccc(NC(=O)C2=Cc3cc(-c4ccc(OCCCF)cc4)ccc3CCC2)cc1)C1CCOCC1 | ligand displacement, radioligand | pKi | 5.99
C#CCOCCOc1ccc2c3c1C1CCCC1N3CCNC2 (racemic) | calcium signal, agonist, fluorescence | pEC50 | 7.27
OC[C@@]12C[C@@H]1[C@@H](n1cnc3c(N[C@@H](C4CCC4)C4CC4)nc(I)nc31)[C@H](O)[C@@H]2O | calcium signal, antagonist | Kb | 148 nM
COc1cc(OC)c(C(=O)CCCCN2CCC3(CC2)NC(=O)NC3=O)cc1NS(=O)(=O)c1ccc(C(F)(F)F)cc1 | ligand displacement, radioligand | pKi | 9.00
C#CCOCCOCCOc1ccc2c3c1C1CCCC1N3CCNC2 (racemic) | calcium signal, agonist, fluorescence | pEC50 | 6.63
CNc1nc2cc(OCCCCN3CCC(c4cccc(Cl)c4Cl)CC3)ccc2s1 | cell-free assay, radioligand | pKi | 7.14
